From ChEMBL document CHEMBL4334445, “Caspase-Dependent Apoptosis in Prostate Cancer Cells and Zebrafish by Corchorusoside C from Streptocaulon juventas” (J Nat Prod, 2019)
Active and inactive are the calls of the source.

Columns and labels:
[1] = Toxicity in 24 hrs post fertilized zebrafish embryo assessed as developmental delay at 50 uM measured after 24 hrs by microscopic analysis; parameters: species or system Danio rerio; details: in vivo
Outline: (§1)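 Embryos raised at 28 °C to 24 hpf, then exposed to 50 μM in 1% DMSO in water (vehicle control) for 24 h; larvae examined and photographed by light microscopy for developmental morphology.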

[2] = test system: MCF7; test: Cytotoxicity against human MCF7 cells assessed as reduction in cell viability measured after 72 hrs by SRB assay; type: functional, cell-based; details: for IC50: MCF7, 72 h
[3] = test system: DU-145; test: Induction of apoptosis in human DU145 cells assessed as decrease in number of cells at 0.003 to 0.3 uM measured upto 72 hrs by microscopic analysis; type: functional, cell-based
[4] = Toxicity in 24 hrs post fertilized zebrafish embryo assessed as effect on brain development at 50 uM measured after 24 hrs by microscopic analysis; parameters: species or system Danio rerio; details: in vivo; outline: as §1
[5] = Toxicity in 24 hrs post fertilized zebrafish embryo assessed as effect on vasculature at 50 uM measured after 24 hrs by microscopic analysis; parameters: species or system Danio rerio; details: in vivo; outline: as §1
[6] = Toxicity in 24 hrs post fertilized zebrafish embryo assessed as effect on heart development at 50 uM measured after 24 hrs by microscopic analysis; parameters: species or system Danio rerio; details: in vivo; outline: as §1
[7] = Toxicity in 24 hrs post fertilized zebrafish embryo assessed as effect on gut development at 50 uM measured after 24 hrs by microscopic analysis; parameters: species or system Danio rerio; details: in vivo; outline: as §1
[8] = Toxicity in 24 hrs post fertilized zebrafish embryo assessed as effect on trunk development at 50 uM measured after 24 hrs by microscopic analysis; parameters: species or system Danio rerio; details: in vivo; outline: as §1
[9] = Toxicity in 24 hrs post fertilized zebrafish embryo assessed as effect on tail development at 50 uM measured after 24 hrs by microscopic analysis; parameters: species or system Danio rerio; details: in vivo; outline: as §1
[10] = test system: HT-29; test: Cytotoxicity against human HT-29 cells assessed as reduction in cell viability measured after 72 hrs by SRB assay; type: functional, cell-based
[11] = test system: HeLa; test: Cytotoxicity against human HeLa cells assessed as reduction in cell viability measured after 72 hrs by SRB assay; type: functional, cell-based
[12] = test system: DU-145; test: Cytotoxicity against human DU145 cells assessed as reduction in cell viability measured after 72 hrs by SRB assay; type: functional, cell-based
[13] = test system: PC-3; test: Cytotoxicity against human PC3 cells assessed as reduction in cell viability measured after 72 hrs by SRB assay; type: functional, cell-based
[14] = test system: MDA-MB-231; test: Cytotoxicity against human MDA-MB-231 cells assessed as reduction in cell viability measured after 72 hrs by SRB assay; type: functional, cell-based; details: MDA-MB-231, 72 h
[15] = Cytotoxicity against human CCD-112CoN cells assessed as reduction in cell viability measured after 72 hrs by SRB assay; type: cell-based
[16] = Selectivity index, ratio of IC50 for human CCD-112CoN cells to IC50 for human HT-29 cells
[17] = test system: DU-145; test: Cytotoxicity against human DU145 cells assessed as reduction in cell viability measured after 24 hrs by SRB assay; type: functional, cell-based; details: DU-145, 24 h
Outline: (§2)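 DU-145 cells seeded at 5×10^4 cells/mL, compound 30–3×10^-4 μM for 24 or 48 h at 37 °C, 5% CO2; TCA fixation, 0.4% SRB staining, Tris-base solubilisation, absorbance 515 nm; timed IC50 by non-linear regression.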

[18] = test system: DU-145; test: Cytotoxicity against human DU145 cells assessed as reduction in cell viability measured after 48 hrs by SRB assay; type: functional, cell-based; details: DU-145, 48 h; outline: as §2
[19] = test system: DU-145; test: Cell cycle arrest in human DU145 cells assessed as decrease in G1 phase population at 0.005 to 5 uM after 24 hrs by RNase/propidium iodide staining based FACScalibur flow cytometry analysis; type: functional
Outline: (§3)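 DU-145 cells in 6-cm plates treated 0.005–5 μM for 24 h; trypsinised, fixed in 70% ethanol, RNase incubation 1 h at 37 °C, propidium iodide stained; flow cytometry, excitation 488 nm, emission 617 nm; percentage of cells per phase vs control; two independent experiments.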

[20] = test system: DU-145; test: Induction of apoptosis in human DU145 cells assessed as cell shrinkage at 0.003 to 0.3 uM measured upto 72 hrs by microscopic analysis; type: functional, cell-based
[21] = test system: DU-145; test: Induction of apoptosis in human DU145 cells assessed as increase in apoptotic cells at 0.003 to 0.3 uM measured upto 72 hrs by microscopic analysis; type: functional, cell-based
[22] = test system: DU-145; test: Induction of morphological changes in human DU145 cells assessed as apoptotic cell death at 0.003 to 0.3 uM measured upto 72 hrs by microscopic analysis; type: functional, cell-based
[23] = test system: DU-145; test: Induction of apoptosis in human DU145 cells assessed as cell detachment from monolayer surface at 0.003 to 0.3 uM measured upto 72 hrs by microscopic analysis; type: functional, cell-based
[24] = test system: DU-145; test: Cell cycle arrest in human DU145 cells assessed as increase in sub-G1 phase population at 0.005 to 5 uM after 24 hrs by RNase/propidium iodide staining based FACScalibur flow cytometry analysis; type: functional; outline: as §3
[25] = test system: DU-145; test: Induction of mitochondrial membrane potential loss in human DU145 cells after 2 hrs by JC1 staining based fluorescence assay; type: functional, cell-based; details: DU-145, 2 h
[26] = test system: DU-145; test: Decrease in NF-KappaB p50 subunit expression in human DU145 cells at 0.05 to 50 uM measured after 12 hrs by Western blot analysis; type: functional, cell-based
Outline: (§4)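 DU-145 cells in DMEM treated 0.05–50 μM for 12 h, DMSO/water vehicle control; lysates quantified by BCA, 20 μg protein on 10% Bis-Tris SDS-PAGE, transferred to PVDF, blocked with 3% BSA, primary antibody overnight, secondary 1 h, chemiluminescent detection, band densitometry; three independent assays, one-way ANOVA with Dunnett's test.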

[27] = test system: DU-145; test: Decrease in NF-KappaB p65 subunit expression in human DU145 cells at 0.05 to 50 uM measured after 12 hrs by Western blot analysis; type: functional, cell-based; outline: as §4
[28] = test system: DU-145; test: Decrease in IKK alpha expression in human DU145 cells measured after 12 hrs by Western blot analysis; type: functional, cell-based; outline: as §4
[29] = test system: DU-145; test: Decrease in IKKbeta expression in human DU145 cells measured after 12 hrs by Western blot analysis; type: functional, cell-based; outline: as §4
[30] = test system: DU-145; test: Decrease in ICAM1 expression in human DU145 cells after 12 hrs by Western blot analysis; type: functional, cell-based; outline: as §4
[31] = test system: DU-145; test: Induction of ROS generation in human DU145 cells at 0.5 to 50 uM measured after 5 hrs by DCFHDA probe based fluorescence assay; type: functional, cell-based
Outline: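 DU-145 cells seeded at 5×10^4/mL, treated 0.5–50 μM, incubated at 37 °C for 5 h; DCFH-DA 10 μM added; fluorescence at excitation 485 / emission 530 nm vs DMSO control; triplicate, two independent experiments, one-way ANOVA with Dunnett's test.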

[32] = test system: DU-145; test: Induction of apoptosis in human DU145 cells assessed as reduction in Bcl2 protein expression at 5 to 50 uM measured after 12 hrs by Western blot analysis; type: functional, cell-based; outline: as §4
[33] = test system: DU-145; test: Induction of apoptosis in human DU145 cells assessed as increase in PARP1 protein expression at 5 to 50 uM measured after 12 hrs by Western blot analysis; type: functional, cell-based; outline: as §4
[34] = test system: DU-145; test: Induction of apoptosis in human DU145 cells assessed assessed as caspase 3/7 activity after 5 hrs by caspase-Glo 3/7 reagent based luminescence assay; type: functional, cell-based
Outline: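 DU-145 cells at 1×10^4 per well treated 0.08–8 μM for 5 h, DMSO/water vehicle; Caspase-Glo 3/7 reagent added, 2 h incubation, luminescence read; three independent assays, one-way ANOVA with Dunnett's test.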

[35] = test system: DU-145; test: Induction of apoptosis in human DU145 cells assessed assessed as increase in caspase 3 expression at 0.05 to 50 uM after 12 hrs by Western blot analysis; type: functional, cell-based; outline: as §4
[36] = test system: DU-145; test: Induction of apoptosis in human DU145 cells assessed assessed as increase in caspase 7 expression at 0.05 to 50 uM after 12 hrs by Western blot analysis; type: functional, cell-based; outline: as §4
[37] = target: Sodium/potassium-transporting ATPase (Homo sapiens) (UniProt P05023+P14415+P05026+P50993+P54709+P13637+Q13733+P54710); test: Inhibition of Na+/K+ ATPase pump in human DU145 cells assessed as increase in intracellular calcium level at 50 uM measured after 5 hrs by Fura-2/AM dye based fluorescence assay; type: cell-based
Outline: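 DU-145 cells at 1×10^4 per well treated 5 h (0–50 μM), DMSO/water negative control; medium removed, loaded with 5 μM fura-2 AM then 2.5 mM probenecid; intracellular Ca2+ from emission 510 nm ratio at 340/380 nm excitation; two independent experiments.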

[38] = species on record: Danio rerio; test: Downregulation of NF-kappaB p65 expression in zebrafish at 0.6 to 15 uM by Western blot analysis; type: functional, organism-based
Outline: (§5)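 Zebrafish larvae at 72 hpf exposed for 3 h to a range of concentrations, frozen on dry ice and homogenised; BCA protein assay, 20 μg on 10% Bis-Tris SDS-PAGE, PVDF transfer, 3% BSA block, primary antibody overnight, secondary 1 h, chemiluminescent detection, densitometry.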

[39] = species on record: Danio rerio; test: Downregulation of IKKalpha expression in zebrafish at 0.6 to 15 uM by Western blot analysis; type: functional, organism-based; outline: as §5
[40] = species on record: Danio rerio; test: Effect on NF-KappaB p50 expression in zebrafish at 0.6 to 15 uM by Western blot analysis; type: functional, organism-based; outline: as §5
[41] = species on record: Danio rerio; test: Effect on IKKbeta expression in zebrafish at 0.6 to 15 uM by Western blot analysis; type: functional, organism-based; outline: as §5
[42] = species on record: Danio rerio; test: Increase in caspase 3 level in zebrafish at 0.6 to 15 uM by Western blot analysis; type: functional, organism-based; outline: as §5
[43] = species on record: Danio rerio; test: Effect on caspase 7 level in zebrafish at 0.6 to 15 uM by Western blot analysis; type: functional, organism-based; outline: as §5
[44] = Toxicity in zebrafish assessed as effect on intracellular calcium level at 50 uM measured after 5 hrs by Fura-2/AM dye based fluorescence assay; type: cell-based, Danio rerio; details: in vivo

C[C@@H]1C[C@@H]([C@H](O)CC2CC(=O)NC(=O)C2)C(=O)[C@@H](C)C1 [CYCLOHEXIMIDE]
Toxic: Activity [1]

Cc1c2ccncc2c(C)c2c1[nH]c1ccccc12 [ELLIPTECINE]
800 nM: IC50 [2]

C[C@H]1O[C@@H](O[C@H]2CC[C@]3(C)[C@H]4CC[C@]5(C)[C@@H](C6=CC(=O)OC6)CC[C@]5(O)[C@@H]4CC[C@]3(O)C2)C[C@H](O)[C@@H]1O[C@@H]1O[C@H](CO)[C@@H](O)[C@H](O)[C@H]1O
190 nM: IC50 [11]
120 nM: IC50 ([10]; HT-29, 72 h)
300 nM: IC50 [25]
2700 nM: IC50 [15]
inactive: Activity [40] | Activity [41] | Activity [43]
11200 nM: IC50 [17]
active: Activity [3] | Activity [10] Dose-dependent effect | Activity [11] Dose-dependent effect | Activity [12] Dose-dependent effect | Activity [13] Dose-dependent effect | Activity [2] Dose-dependent effect | Activity [19] | Activity [20] | Activity [21] | Activity [22] | Activity [23] | Activity [24] | inhibition [26] | inhibition [27] | inhibition [28] Dose-dependent effect | inhibition [29] Dose-dependent effect | Activity [30] Dose-dependent effect | Activity [31] | Activity [32] | Activity [33] | Activity [34] Dose-dependent effect | Activity [35] | Activity [36] | inhibition [37] | Activity [38] | Activity [39] | Activity [42]
Non-Toxic: Activity [4] | Activity [5] | Activity [6] | Activity [7] | Activity [8] | Activity [9] | Activity [44]
22.5: Ratio IC50 [16]
80 nM: IC50 ([12]; DU-145, 72 h)
1200 nM: IC50 [18]
200 nM: IC50 ([13]; PC-3, 72 h) | IC50 [14]
100 nM: IC50 [2]
